Assays:
mouse TRPM3α2 [1] = target: T1, mouse TRPM3α2 (Mus musculus, UniProt J9SQF3); format: cell-based; conditions: for Hill coefficient of TRPM3 inhibition: Fluo-4-loaded HEKmTRPM3 cells, PregS-induced Ca2+ signal; for TRPM3 inhibition relative to mefenamic acid: primary screen, data not shown
mouse TRPM3α2 [2] = target: T1, mouse TRPM3α2; assay: Whole-cell patch-clamp of TRPM3 currents in HEKmTRPM3 cells; format: cell-based
human TRPM8 = human TRPM8 (Homo sapiens, UniProt Q7Z2W7); assay: Selectivity Ca2+ assay in HEKhTRPM8 cells, menthol-stimulated; format: cell-based; conditions: menthol 300 μM, drug up to 50 μM
Chain of human TRPM8 (Q7Z2W7 whole entry): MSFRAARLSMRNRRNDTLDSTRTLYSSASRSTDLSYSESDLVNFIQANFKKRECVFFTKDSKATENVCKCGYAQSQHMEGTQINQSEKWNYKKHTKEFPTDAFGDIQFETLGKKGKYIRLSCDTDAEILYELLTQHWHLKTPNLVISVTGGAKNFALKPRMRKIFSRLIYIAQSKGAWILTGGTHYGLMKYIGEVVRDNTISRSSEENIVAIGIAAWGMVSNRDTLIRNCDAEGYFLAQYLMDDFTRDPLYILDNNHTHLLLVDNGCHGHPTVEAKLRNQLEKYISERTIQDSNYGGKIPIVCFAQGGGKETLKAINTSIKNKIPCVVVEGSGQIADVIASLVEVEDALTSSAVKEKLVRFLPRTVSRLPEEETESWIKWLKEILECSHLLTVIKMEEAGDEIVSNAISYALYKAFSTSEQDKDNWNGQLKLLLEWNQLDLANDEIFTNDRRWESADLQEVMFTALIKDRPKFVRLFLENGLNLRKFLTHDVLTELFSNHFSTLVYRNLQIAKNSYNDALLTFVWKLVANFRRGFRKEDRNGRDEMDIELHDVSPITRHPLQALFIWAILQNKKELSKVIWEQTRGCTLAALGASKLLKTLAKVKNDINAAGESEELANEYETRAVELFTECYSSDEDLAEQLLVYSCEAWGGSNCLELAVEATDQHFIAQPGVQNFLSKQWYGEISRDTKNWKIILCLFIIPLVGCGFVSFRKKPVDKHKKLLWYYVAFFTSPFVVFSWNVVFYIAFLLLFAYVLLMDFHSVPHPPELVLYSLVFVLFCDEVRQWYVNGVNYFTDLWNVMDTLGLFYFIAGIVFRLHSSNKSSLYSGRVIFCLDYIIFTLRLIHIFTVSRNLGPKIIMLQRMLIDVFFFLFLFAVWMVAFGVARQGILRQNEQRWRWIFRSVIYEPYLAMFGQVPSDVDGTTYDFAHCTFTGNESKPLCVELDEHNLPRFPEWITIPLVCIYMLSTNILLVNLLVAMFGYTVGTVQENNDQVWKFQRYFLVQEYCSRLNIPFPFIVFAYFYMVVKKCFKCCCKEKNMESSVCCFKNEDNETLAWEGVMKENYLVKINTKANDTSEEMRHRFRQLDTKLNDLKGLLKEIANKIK
Outline: (§1)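 Stable HEK293 lines expressing human TRPA1, rat TRPV1 or human TRPM8 were loaded in suspension with Fluo-4/AM (4 μM, 30 min, 37°C) and resuspended in HEPES-buffered saline, pH 7.4. Cells were pre-exposed to test compound in 384-well plates. After baseline reading, cells were stimulated with 30 μM AITC (TRPA1), 2 μM capsaicin (TRPV1) or 300 μM menthol (TRPM8). Background-corrected fluorescence was normalized to initial intensity (F/F₀).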

human ankyrin-like TRPA1 = human ankyrin-like TRPA1 (Homo sapiens, UniProt O75762); assay: Selectivity Ca2+ assay in HEKhTRPA1 cells, AITC-stimulated; format: cell-based; conditions: AITC 30 μM; for Inhibition of AITC-induced TRPA1 activation: drug up to 50 μM
Chain of human ankyrin-like TRPA1 (O75762 whole entry): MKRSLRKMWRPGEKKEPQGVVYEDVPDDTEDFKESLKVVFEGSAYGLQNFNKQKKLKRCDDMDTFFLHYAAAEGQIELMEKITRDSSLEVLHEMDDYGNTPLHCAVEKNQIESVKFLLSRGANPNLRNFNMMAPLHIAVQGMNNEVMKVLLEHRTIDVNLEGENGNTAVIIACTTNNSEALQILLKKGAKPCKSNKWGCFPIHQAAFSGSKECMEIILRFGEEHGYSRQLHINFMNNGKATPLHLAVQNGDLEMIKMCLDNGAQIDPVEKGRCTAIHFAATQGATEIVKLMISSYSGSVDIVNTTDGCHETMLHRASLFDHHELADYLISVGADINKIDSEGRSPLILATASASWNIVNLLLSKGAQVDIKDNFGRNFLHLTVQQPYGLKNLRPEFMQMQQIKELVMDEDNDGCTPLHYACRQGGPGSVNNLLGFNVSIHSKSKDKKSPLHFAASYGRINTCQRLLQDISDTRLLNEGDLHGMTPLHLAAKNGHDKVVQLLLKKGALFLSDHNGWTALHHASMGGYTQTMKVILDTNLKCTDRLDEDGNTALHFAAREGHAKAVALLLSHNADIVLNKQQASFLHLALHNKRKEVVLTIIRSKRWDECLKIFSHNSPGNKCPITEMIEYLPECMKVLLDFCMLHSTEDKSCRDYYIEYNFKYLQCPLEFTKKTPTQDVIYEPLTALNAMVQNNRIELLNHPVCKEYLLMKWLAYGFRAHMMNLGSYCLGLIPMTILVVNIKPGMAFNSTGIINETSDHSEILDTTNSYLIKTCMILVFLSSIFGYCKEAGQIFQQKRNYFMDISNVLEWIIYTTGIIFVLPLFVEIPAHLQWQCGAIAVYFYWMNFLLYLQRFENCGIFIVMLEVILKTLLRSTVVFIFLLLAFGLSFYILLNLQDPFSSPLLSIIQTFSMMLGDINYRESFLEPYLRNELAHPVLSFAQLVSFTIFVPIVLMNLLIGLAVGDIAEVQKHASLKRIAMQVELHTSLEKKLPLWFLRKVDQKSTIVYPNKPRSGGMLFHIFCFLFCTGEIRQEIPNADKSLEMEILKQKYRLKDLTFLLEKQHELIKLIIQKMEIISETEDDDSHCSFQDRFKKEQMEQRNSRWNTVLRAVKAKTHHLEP
Outline: as §1

human TRPM2 = human TRPM2 (Homo sapiens, UniProt O94759); assay: H2O2-induced [Ca2+]i signals in HEK cells expressing human TRPM2; format: cell-based; conditions: diclofenac at concentrations above 1 μM, data not shown
[3] = physiological pH, no reference given; cited from earlier work
TRPA1 = conditions: read-out: EC50 of TRPA1 activation; cited from earlier work
rat TRPV1 = rat TRPV1 (Rattus norvegicus, UniProt O35433); assay: Selectivity Ca2+ assay in HEKrTRPV1 cells, capsaicin-stimulated; format: cell-based; conditions: capsaicin 2 μM, drug up to 50 μM
Chain of rat TRPV1 (O35433 whole entry): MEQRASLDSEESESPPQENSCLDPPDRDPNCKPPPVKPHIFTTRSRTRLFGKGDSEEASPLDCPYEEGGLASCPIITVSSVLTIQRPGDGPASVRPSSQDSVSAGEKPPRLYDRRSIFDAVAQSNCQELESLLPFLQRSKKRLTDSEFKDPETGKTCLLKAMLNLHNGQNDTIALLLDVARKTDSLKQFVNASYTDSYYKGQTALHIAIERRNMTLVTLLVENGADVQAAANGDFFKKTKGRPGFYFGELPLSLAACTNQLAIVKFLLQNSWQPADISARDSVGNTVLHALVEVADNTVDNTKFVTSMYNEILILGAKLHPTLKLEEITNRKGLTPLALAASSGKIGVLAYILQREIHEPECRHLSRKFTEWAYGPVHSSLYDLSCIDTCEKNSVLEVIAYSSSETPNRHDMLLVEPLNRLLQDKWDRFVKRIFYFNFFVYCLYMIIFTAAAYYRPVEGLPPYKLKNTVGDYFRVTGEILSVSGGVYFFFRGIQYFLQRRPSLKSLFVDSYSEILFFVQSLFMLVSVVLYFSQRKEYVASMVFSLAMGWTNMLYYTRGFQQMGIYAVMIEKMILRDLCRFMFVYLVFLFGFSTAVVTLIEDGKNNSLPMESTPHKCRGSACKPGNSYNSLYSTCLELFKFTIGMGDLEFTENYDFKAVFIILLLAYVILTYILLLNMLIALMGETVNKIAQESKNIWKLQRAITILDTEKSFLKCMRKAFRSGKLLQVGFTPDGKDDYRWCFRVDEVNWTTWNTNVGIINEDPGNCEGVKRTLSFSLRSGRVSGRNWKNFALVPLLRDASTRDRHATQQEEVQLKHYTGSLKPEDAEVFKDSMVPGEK
Outline: as §1

[4] = cited from earlier work
mouse TRPM3α2 [5] = target: T1, mouse TRPM3α2; format: cell-based; conditions: 10 μM primidone, temperature 22 to 37°C, Fura-2
rat DRG neurones = assay: Single-cell Fura-2 [Ca2+]i measurement in isolated rat DRG neurones; format: cell-based; conditions: 10 μM primidone
human TRPM3α2 = human TRPM3α2 (Homo sapiens, UniProt Q9HCF6); format: cell-based; conditions: qualitative; PregS 35 μM, primidone 25 μM
Outline: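 HEK293 cells were grown in MEM with Earle's salts, 10% FCS, 2 mM L-glutamine and penicillin/streptomycin. 1–2 days after seeding, they were transfected with 2 μg plasmid encoding human TRPM3α2 C-terminally fused to YFP and used 2 days later. For [Ca²⁺]i measurement, 35 μM PregS and 25 μM test compound were added sequentially. Nontransfected HEK293 cells served as control.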

C57BL/6J mice [6] = assay: Pregnenolone sulfate-induced chemical pain in mice; format: in vivo, mouse; conditions: for Nociception as duration per single response, compared with controls: data not shown
Outline: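 Mice received i.p. test compound (0.5, 2, 10 mg·kg⁻¹, suspended in 0.5% Tween 20) or vehicle. After 20 min, 5 nmol PregS (in sterile water, 10 μL total) was injected into the right hind paw. Over 180 s, observers recorded latency to the first response, number of responses and total duration of licking, lifting and shaking. n = 8 each; mean ± SEM; one-way ANOVA.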

C57BL/6J mice [7] = assay: Hot plate test; format: in vivo, mouse; conditions: 52°C
Outline: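 Male C57BL/6J mice were placed on a 52°C hot plate 20 min after i.p. test compound (0.5, 2, 10 mg·kg⁻¹ in 0.5% Tween 20) or vehicle. Latency to the first nocifensive hind-paw response was recorded, with a 45 s cutoff. Mean ± SEM; one-way ANOVA.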

C57BL/6J mice [8] = assay: Exploratory motor activity; format: in vivo, mouse; conditions: primidone 10 mg·kg^−1 i.p., after 120 minutes
Outline: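 Male C57BL/6J mice, 10–12 weeks old. Test compound was suspended in 0.5% Tween 20, which also served as vehicle control, and given i.p. Travelled distance in an opaque open-field box was video-tracked for 5 min, both immediately before the hot plate test and 120 min after dosing. n = 10 each; mean ± SEM; one-way ANOVA.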

C57BL/6J mice [9] = assay: Tail immersion test; format: in vivo, mouse; conditions: primidone 1 mg·kg^−1 i.p., 48°C
Outline: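 Tail immersion in male C57BL/6J mice given test compound at 1 mg·kg⁻¹ i.p. or vehicle (0.5% Tween 20). Each mouse was restrained in a 50 mL conical tube, and the distal half of the tail was dipped in water at 48.0 ± 0.5°C. Latency to vigorous tail flexion was recorded, with a 15 s cutoff. n = 10 each; mean ± SEM.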

C57BL/6J mice [10] = assay: CFA-induced inflammatory thermal hyperalgesia, hot plate; format: in vivo, mouse; conditions: primidone 1 mg·kg^−1 i.p., 24 hours after CFA

T1 sequence (J9SQF3 1-1709 isoform J9SQF3-12): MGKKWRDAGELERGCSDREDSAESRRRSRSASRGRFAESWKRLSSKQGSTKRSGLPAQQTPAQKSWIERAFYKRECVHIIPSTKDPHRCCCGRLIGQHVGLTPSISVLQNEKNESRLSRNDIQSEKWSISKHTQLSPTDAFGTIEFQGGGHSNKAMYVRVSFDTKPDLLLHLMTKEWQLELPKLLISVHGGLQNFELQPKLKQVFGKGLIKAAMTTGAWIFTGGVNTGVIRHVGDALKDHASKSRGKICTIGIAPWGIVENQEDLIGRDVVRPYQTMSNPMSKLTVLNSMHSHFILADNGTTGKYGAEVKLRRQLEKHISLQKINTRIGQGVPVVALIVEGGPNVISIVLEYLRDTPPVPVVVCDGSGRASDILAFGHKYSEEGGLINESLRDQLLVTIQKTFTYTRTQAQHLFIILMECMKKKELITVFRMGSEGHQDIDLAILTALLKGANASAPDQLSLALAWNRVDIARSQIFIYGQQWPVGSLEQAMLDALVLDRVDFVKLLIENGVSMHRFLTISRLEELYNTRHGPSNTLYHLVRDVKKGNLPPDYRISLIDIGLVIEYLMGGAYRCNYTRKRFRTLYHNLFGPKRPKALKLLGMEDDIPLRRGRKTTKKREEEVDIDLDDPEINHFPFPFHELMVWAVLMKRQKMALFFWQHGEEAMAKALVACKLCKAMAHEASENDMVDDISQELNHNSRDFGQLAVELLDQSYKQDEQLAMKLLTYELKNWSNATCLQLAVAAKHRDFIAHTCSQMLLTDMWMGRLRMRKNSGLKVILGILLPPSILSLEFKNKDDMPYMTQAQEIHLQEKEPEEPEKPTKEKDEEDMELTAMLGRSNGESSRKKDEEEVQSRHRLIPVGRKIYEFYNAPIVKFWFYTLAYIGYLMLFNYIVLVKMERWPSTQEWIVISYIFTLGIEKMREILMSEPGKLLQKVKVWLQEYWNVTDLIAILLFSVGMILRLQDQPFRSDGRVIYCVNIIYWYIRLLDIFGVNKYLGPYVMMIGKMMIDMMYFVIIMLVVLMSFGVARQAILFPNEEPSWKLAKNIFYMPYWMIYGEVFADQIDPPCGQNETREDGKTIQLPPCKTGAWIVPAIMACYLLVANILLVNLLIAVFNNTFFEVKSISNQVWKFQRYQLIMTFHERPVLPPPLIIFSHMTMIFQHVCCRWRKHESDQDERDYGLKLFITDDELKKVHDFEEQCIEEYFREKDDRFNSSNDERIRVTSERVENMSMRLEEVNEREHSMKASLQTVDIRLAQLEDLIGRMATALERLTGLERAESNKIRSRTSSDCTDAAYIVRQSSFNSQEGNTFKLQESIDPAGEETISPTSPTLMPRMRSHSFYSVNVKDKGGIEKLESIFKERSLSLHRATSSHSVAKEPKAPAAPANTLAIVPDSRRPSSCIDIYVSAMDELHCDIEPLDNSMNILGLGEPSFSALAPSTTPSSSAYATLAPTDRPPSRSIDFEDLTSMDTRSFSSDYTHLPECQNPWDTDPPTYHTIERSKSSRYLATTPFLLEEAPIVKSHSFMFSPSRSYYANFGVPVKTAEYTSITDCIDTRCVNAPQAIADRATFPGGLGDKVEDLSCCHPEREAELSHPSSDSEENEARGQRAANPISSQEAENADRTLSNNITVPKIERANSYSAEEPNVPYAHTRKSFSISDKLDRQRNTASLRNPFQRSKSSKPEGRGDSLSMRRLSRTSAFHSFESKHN

SMILES: O=C(O)Cc1ccccc1Nc1c(Cl)cccc1Cl [diclofenac]
- Hill coefficient of TRPM3 inhibition (mouse TRPM3α2 [1]): 1.2 ± 0.1
- Effect on PregS-induced inward and outward currents (mouse TRPM3α2 [2]; 25 μM diclofenac in bath, 35 μM PregS): almost completely abolished
- Effect of intracellularly perfused drug on PregS-induced currents (mouse TRPM3α2 [2]; 25 μM diclofenac in pipette solution): did not prevent PregS-induced currents
- inhibition at 5 µM (mouse TRPM3α2 [2]; read-out: Inhibition of depolarizing inward currents): ~70%
- Inhibition of menthol-induced TRPM8 activation (human TRPM8): almost unaffected
- Attenuation of responses to AITC stimulation (human ankyrin-like TRPA1; diclofenac at concentrations higher than 50 μM): about 50%
- Inhibition of H2O2-induced [Ca2+]i signals (human TRPM2): partial inhibition
- Share of deprotonized, negatively charged microspecies [3]: > 99%
- EC50 (TRPA1): 210 µM

SMILES: O=C(O)c1ccccc1Nc1cccc(C(F)(F)F)c1 [flufenamic acid]
- TRPM3 inhibition relative to mefenamic acid (mouse TRPM3α2 [1]): less potent and poorly specific TRPM3 inhibitors

SMILES: CNCCCC12CCC(c3ccccc31)c1ccccc12 [maprotiline]
- Inhibition of capsaicin-induced TRPV1 activation (rat TRPV1): no apparent inhibition
- Inhibition of menthol-induced TRPM8 activation (human TRPM8): no apparent inhibition
- Inhibition of AITC-induced TRPA1 activation (human ankyrin-like TRPA1): no apparent inhibition

SMILES: CCC1(c2ccccc2)C(=O)NC(=O)NC1=O [phenobarbital]
- Plasma concentration of the major active metabolite during primidone therapy [4]: 15 to 40 µM

SMILES: CCC1(c2ccccc2)C(=O)NCNC1=O [primidone]
- IC50 (mouse TRPM3α2 [1]): ~0.6 µM
- Hill coefficient of TRPM3 inhibition (mouse TRPM3α2 [1]): 1.4 ± 0.2
- Effect on omega pore-like currents evoked by coapplied PregS and clotrimazole (mouse TRPM3α2 [2]; 10 μM primidone, 40 μM PregS and 10 μM clotrimazole): inhibited
- Effect on PregS-induced inward currents (mouse TRPM3α2 [2]; 3 and 5 μM primidone, 35 μM PregS): almost completely abolished
- Potency to block TRPM3 currents (mouse TRPM3α2 [2]; electrophysiological recordings): submicromolar potency
- Inhibition of capsaicin-induced TRPV1 activation (rat TRPV1): no apparent inhibition
- Inhibition of menthol-induced TRPM8 activation (human TRPM8): no apparent inhibition
- Inhibition of AITC-induced TRPA1 activation (human ankyrin-like TRPA1): no apparent inhibition
- Effect on [Ca2+]i during heat-induced TRPM3 activation (mouse TRPM3α2 [5]): rapid and reversible decrease in [Ca^2+]i
- Inhibition of [Ca2+]i responses of capsaicin treatment (rat DRG neurones; 2 μM capsaicin, data not shown): not discernibly inhibited
- Effect on [Ca2+]i in PregS-responsive DRG neurones (rat DRG neurones; PregS 35 μM): immediate decrease in [Ca^2+]i
- Effect on PregS-induced responses at the human TRPM3 channel (human TRPM3α2): confirmed the effectiveness
- Latency and total response duration to PregS-induced pain (C57BL/6J mice [6]; primidone 0.5 mg·kg^−1 i.p., 20 minutes before PregS 5 nmol i.pl.): significant antinociception
- Nociception as duration per single response, compared with controls (C57BL/6J mice [6]; primidone 0.5 mg·kg^−1 i.p.): significantly reduced
- Nociception as duration per single response, compared with controls (C57BL/6J mice [6]; primidone 10 mg·kg^−1 i.p.): intensified
- Number of responses to PregS (C57BL/6J mice [6]; primidone 0.5, 2 and 10 mg·kg^−1 i.p.): not altered
- Response latency on the hot plate (C57BL/6J mice [7]; primidone 10 mg·kg^−1 i.p.): did not differ from controls
- Response latency on the hot plate (C57BL/6J mice [7]; primidone 0.5 and 2 mg·kg^−1 i.p.): prolonged the response latency
- Exploratory activity (travelled distance) (C57BL/6J mice [8]): slight reduction of exploratory activity
- Latency to tail withdrawal (C57BL/6J mice [9]): prolonged the latency to tail withdrawal
- CFA-induced sensitization, hot plate latency (C57BL/6J mice [10]): prevented the signs of CFA-induced sensitization
- Therapeutic plasma concentrations [4]: 20 to 50 µM
- Plasma protein binding ([4]; no reference given): less than 10%
- Relative distribution volume ([4]; no reference given): 0.6 L/kg

SMILES: Cc1c(Cl)cccc1Nc1ccccc1C(=O)O [tolfenamic acid]
- TRPM3 inhibition relative to mefenamic acid (mouse TRPM3α2 [1]): less potent and poorly specific TRPM3 inhibitors
